Assay results from different studies.
ADRA2C: Alpha-2C adrenergic receptor (ADRA2C, Homo sapiens, UniProt P18825)
MAPK14: Mitogen-activated protein kinase 14 (MAPK14, Homo sapiens, UniProt Q16539)
HTR1A: 5-hydroxytryptamine receptor 1A (HTR1A, Homo sapiens, UniProt P08908)
PDE3A: cGMP-inhibited 3',5'-cyclic phosphodiesterase 3A (PDE3A, Homo sapiens, UniProt Q14432)
LRRK2 G2019S: Leucine-rich repeat serine/threonine-protein kinase 2 (LRRK2, Homo sapiens, UniProt Q5S007, G2019S)

CCCC[C@H](NC(=O)[C@H](C)c1c(C)[nH]c2ccc(O)cc12)c1ncc(-c2cc3ccccc3nc2OC)[nH]1
IC50 (Prostaglandin E2 receptor EP3 subtype (PTGER3, Homo sapiens, UniProt P43115); enzyme activity): 8650 nM

Cc1nccc2c1c(=O)n(C)c1cc(OC[C@@H](N)CC(C)C)c(C#N)cc21
IC50 (ADRA2C; cell-free assay): > 30000 nM

CCN1CCN(c2c(Cl)cccc2NC(=O)c2ccc(Br)o2)CC1
IC50 (MAPK14; enzyme activity, inhibitor): > 20000 nM

CN(CCCCNC(=O)c1cc2ccccc2[nH]1)[C@@H]1Cc2cccc3[nH]c(=O)n(c23)C1
IC50 (HTR1A; ligand displacement, radioligand): 137 nM

COc1cc2c(cc1OC)-c1c/c(=N\c3c(C)cc(C)cc3C)n(C)c(=O)n1CC2
IC50 (PDE3A; enzyme activity, inhibitor, FP): 0.067 nM

O=c1ccc2cc(O)c(O)cc2o1
IC50 (LRRK2 G2019S; enzyme activity, inhibitor, radiometric): 358 nM

CCCCCCOC(=O)c1ccccc1C(=O)c1ccc(N(CC)CC)cc1O
IC50 (Estrogen receptor (ESR1, Homo sapiens, UniProt P03372); reporter gene, antagonist): 4760 nM

C[C@@H]1Cc2ccccc2N1C(=O)NCCCCN(C)[C@@H]1Cc2cccc3[nH]c(=O)n(c23)C1
IC50 (HTR1A; ligand displacement, radioligand): 35.8 nM

CC(C)(C)n1nc(-c2cnc3cc(OC4CC4)ccc3c2)c(C(N)=O)c1N
IC50 (Death-associated protein kinase 3 (DAPK3, Homo sapiens, UniProt O43293); cell-free assay): > 10000 nM

COc1ccc(C2=NN(C3CCCCCC3)C(=O)[C@@H]3CC=CC[C@H]23)cc1-c1ccc(C(N)=O)cc1 (relative stereo)
IC50 (PDE3A; enzyme activity, inhibitor): 7940 nM

CC(C)(C)n1nc(-c2ccc3nc(OC4CC4)ccc3c2)c(C(N)=O)c1N
IC50 (MAPK14; cell-free assay): > 10000 nM

CNC(=O)c1cc2c(Oc3ccc(NC(=O)C4(C(=O)Nc5ccc(F)cc5)CC4)cc3)ccnc2cc1OC
IC50 (Macrophage-stimulating protein receptor (MST1R, Homo sapiens, UniProt Q04912); enzyme activity, inhibitor, radiometric): 43 nM

N#C/C(=C\c1ccc(O)c(O)c1)C(=O)OC/C=C/c1ccccc1
IC50 (LRRK2 G2019S; enzyme activity, inhibitor, radiometric): 231 nM

CSc1ccc(/C=C2/C(C)=C(CC(=O)O)c3cc(F)ccc32)cc1
IC50 (PDE3A; enzyme activity, inhibitor): > 100000 nM

COc1ccc2c(Oc3ccc4c(C(=O)Nc5ccccc5N)cccc4c3)ccnc2c1
IC50 (MAPK14; enzyme activity, inhibitor): > 500 nM

CCOCc1nc(O)c(-c2nnc(Cc3ccc(Cl)cn3)o2)c(O)c1-c1c(OC)cccc1OC
IC50 (ADRA2C; ligand displacement, radioligand): > 30000 nM

Cc1cnc(-c2ccc(-c3ccc(NC(=O)Nc4c(F)cc(F)cc4F)cc3F)c3c2C(=O)NC3)[nH]1
IC50 (Serine/threonine-protein kinase PLK4 (PLK4, Homo sapiens, UniProt O00444); enzyme activity, inhibitor): 4.8 nM

CNc1nc(C)nc(N[C@H]2CCC[C@@H](C(=O)NCc3ccc(C#N)cc3C(F)(F)F)C2)n1
IC50 (Bifunctional epoxide hydrolase 2 (Ephx2, Rattus norvegicus, UniProt P80299); enzyme activity, inhibitor): 2.9 nM

CN1CCN(c2ccc(Nc3ncc4cc(C#N)c(=O)n(C5CCCC5)c4n3)cc2)CC1
IC50 (Mitogen-activated protein kinase kinase kinase kinase 4 (MAP4K4, Homo sapiens, UniProt O95819); enzyme activity, inhibitor): 245 nM

CC/C(=N\NC(=O)C(C)Nc1ccccc1)c1ccc(O)c(C)c1O (centres unmarked)
IC50 (cAMP-dependent protein kinase catalytic subunit beta (PRKACB, Homo sapiens, UniProt P22694); enzyme activity, inhibitor): 24.9 nM
